ChEMBL document CHEMBL1123603, “Synthesis of angiotensin II antagonists with variations in position 5” (J Med Chem, 1987)
Square brackets hold non-standard residues; d marks the D form. Peptide text beside a SMILES is read from it. * marks the point of attachment. Gly(cPent) = N[C@H](C(=O)O)C1CCCC1; Chg = N[C@H](C(=O)O)C1CCCCC1; Lac = C[C@H](O)C(=O)O; Glycolyl = O=C(CO)*; Sar = CNCC(=O)O

Columns and labels:
Rattus norvegicus [1] = assay: Tested in vivo on the angiotensin II induced rise of blood pressure after intravenous administration of 1.25 ug/kg in conscious rats; type: functional
Outline: (§1)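 Conscious, free-moving rats, carotid artery linked to a pressure transducer 24 h after surgery. One analogue per rat, in 0.9% NaCl with 5 g/L BSA, given as a 10-s iv bolus into the jugular vein. Doses 1.25–20 μg/kg in random order, one every 20 min. Maximal blood pressure rise recorded; 6 rats; ANOVA with Dunnett's test.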

Rattus norvegicus [2] = assay: Tested in vivo on the angiotensin II induced rise of blood pressure after intravenous administration of 10 ug/kg in conscious rats; type: functional; outline: as §1
Rattus norvegicus [3] = assay: Tested in vivo on the angiotensin II induced rise of blood pressure after intravenous administration of 2.5 ug/kg in conscious rats; type: functional; outline: as §1
Rattus norvegicus [4] = assay: Tested in vivo on the angiotensin II induced rise of blood pressure after intravenous administration of 20 ug/kg in conscious rats; type: functional; outline: as §1
Rattus norvegicus [5] = assay: Tested in vivo on the angiotensin II induced rise of blood pressure after intravenous administration of 5 ug/kg in conscious rats; type: functional; outline: as §1
Angiotensin II receptor = target: T1, Angiotensin II receptor (Rattus norvegicus, UniProt P29089+P25095+P35351); assay: Antagonistic effect against Angiotensin II receptor in zona glomerulosa; type: functional
T1 sequence (P29089 whole entry): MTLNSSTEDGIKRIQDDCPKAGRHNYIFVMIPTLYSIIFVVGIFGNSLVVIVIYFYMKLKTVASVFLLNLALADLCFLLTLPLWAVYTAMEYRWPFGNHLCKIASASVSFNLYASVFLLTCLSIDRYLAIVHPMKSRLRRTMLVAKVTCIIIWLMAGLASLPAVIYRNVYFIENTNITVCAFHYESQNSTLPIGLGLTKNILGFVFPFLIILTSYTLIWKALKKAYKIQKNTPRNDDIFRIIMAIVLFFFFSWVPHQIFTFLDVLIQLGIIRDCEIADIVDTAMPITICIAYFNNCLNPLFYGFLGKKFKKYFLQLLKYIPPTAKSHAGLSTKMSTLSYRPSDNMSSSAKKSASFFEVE
T1 sequence (P25095 whole entry): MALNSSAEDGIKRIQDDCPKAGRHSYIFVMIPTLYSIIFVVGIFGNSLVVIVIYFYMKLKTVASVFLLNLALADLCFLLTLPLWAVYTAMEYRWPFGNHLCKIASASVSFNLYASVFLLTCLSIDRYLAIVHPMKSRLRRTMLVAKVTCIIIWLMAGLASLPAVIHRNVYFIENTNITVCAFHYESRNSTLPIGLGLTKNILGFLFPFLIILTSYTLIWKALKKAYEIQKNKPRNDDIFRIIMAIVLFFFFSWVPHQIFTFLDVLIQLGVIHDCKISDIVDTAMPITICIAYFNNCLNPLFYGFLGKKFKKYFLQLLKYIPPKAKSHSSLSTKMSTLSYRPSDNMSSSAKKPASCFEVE
T1 sequence (P35351 whole entry): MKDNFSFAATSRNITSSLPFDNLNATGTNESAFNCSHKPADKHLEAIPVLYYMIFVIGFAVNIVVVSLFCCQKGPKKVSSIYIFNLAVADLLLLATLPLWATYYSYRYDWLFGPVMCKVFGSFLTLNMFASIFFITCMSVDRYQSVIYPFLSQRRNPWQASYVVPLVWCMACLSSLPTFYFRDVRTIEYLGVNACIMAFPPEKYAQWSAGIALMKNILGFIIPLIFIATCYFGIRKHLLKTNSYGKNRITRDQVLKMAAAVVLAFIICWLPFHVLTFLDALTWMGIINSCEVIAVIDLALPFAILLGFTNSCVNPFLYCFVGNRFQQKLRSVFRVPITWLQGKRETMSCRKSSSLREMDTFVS
Outline: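 Dispersed zona glomerulosa cells from male CFY rats, 250–300 g. Capsules digested with collagenase 2 mg/mL and DNase 0.1 mg/mL, 2 × 25 min at 37 °C. Cells 3.0–3.5 × 10⁶/mL in Krebs–Ringer glucose buffer, 5 g/L albumin. Antagonists 2 × 10⁻¹²–2 × 10⁻⁶ M, alone or with 2 × 10⁻⁸ M AII, duplicate or triplicate. Aldosterone by RIA after CHCl3 extraction; pA2 values.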

[6] = target: Angiotensin II receptor (Oryctolagus cuniculus); assay: Antagonistic effect against Angiotensin II receptor in rabbit aortic strip

pA2 (Angiotensin II receptor) | pA2 [6] | Structure (SMILES) | Blood pressure (Rattus norvegicus [1]) | Blood pressure (Rattus norvegicus [2]) | Blood pressure (Rattus norvegicus [3]) | Blood pressure (Rattus norvegicus [4]) | Blood pressure (Rattus norvegicus [5])
– | – | CNCC(=O)N[C@@H](CCCNC(=N)N)C(=O)N[C@H](C(=O)N[C@@H](Cc1ccc(O)cc1)C(=O)N[C@H](C(=O)N[C@@H](Cc1cnc[nH]1)C(=O)N1CCC[C@H]1C(=O)N[C@@H](C)C(=O)O)C(C)C)C(C)C [SARALASIN] | 7.9 mmHg | 15 mmHg | 9.3 mmHg | 20 mmHg | 12.1 mmHg
9.933 | 9.42 | CNCC(=O)N[C@@H](CCCN=C(N)N)C(=O)N[C@H](C(=O)N[C@@H](Cc1ccc(O)cc1)C(=O)N[C@H](C(=O)N[C@@H](Cc1c[nH]cn1)C(=O)N1CCC[C@H]1C(=O)N[C@@H](C)C(=O)O)C1CCCC1)C(C)C | 5.8 mmHg | 17.5 mmHg | 10 mmHg | 14.2 mmHg | 10 mmHg
10.39 | 11.29 | CNCC(=O)N[C@@H](CCCN=C(N)N)C(=O)N[C@H](C(=O)N[C@@H](Cc1ccc(O)cc1)C(=O)N[C@H](C(=O)N[C@@H](Cc1c[nH]cn1)C(=O)N1CCC[C@H]1C(=O)O[C@@H](C)C(=O)O)C1CCCCC1)C(C)C (H-[Sar]RVY[Chg]HP[Lac]-OH) | 3.6 mmHg | 8.6 mmHg | 5.7 mmHg | 8.3 mmHg | 12.1 mmHg
9.981 | 11.18 | CNCC(=O)N[C@@H](CCCN=C(N)N)C(=O)N[C@H](C(=O)N[C@@H](Cc1ccc(O)cc1)C(=O)N[C@H](C(=O)N[C@@H](Cc1c[nH]cn1)C(=O)N1CCC[C@H]1C(=O)N[C@@H](C)C(=O)O)C1CCCCC1)C(C)C | 10.29 mmHg | 16.4 mmHg | 17.9 mmHg | – | 16.9 mmHg
8.392 | 8.52 | CC(C)[C@H](NC(=O)[C@H](CCCN=C(N)N)NC(=O)[C@H](C)O)C(=O)N[C@@H](Cc1ccc(O)cc1)C(=O)N[C@H](C(=O)N[C@@H](Cc1c[nH]cn1)C(=O)N1CCC[C@H]1C(=O)O[C@@H](C)C(=O)O)C1CCCC1 (H-[Lac]RVY[Gly(cPent)]HP[Lac]-OH) | 5.8 mmHg | 10 mmHg | 5 mmHg | 15 mmHg | 5 mmHg
8.614 | 9.53 | CC(C)[C@H](NC(=O)[C@H](CCCN=C(N)N)NC(=O)CO)C(=O)N[C@@H](Cc1ccc(O)cc1)C(=O)N[C@H](C(=O)N[C@@H](Cc1c[nH]cn1)C(=O)N1CCC[C@H]1C(=O)O[C@@H](C)C(=O)O)C1CCCCC1 (Glycolyl-RVY[Chg]HP[Lac]-OH) | 6.7 mmHg | 14.1 mmHg | 7.5 mmHg | 15.8 mmHg | 17.5 mmHg
7.999 | 9.5 | CC[C@H](C)[C@H](NC(=O)[C@H](Cc1ccc(O)cc1)NC(=O)[C@@H](NC(=O)[C@H](CCCN=C(N)N)NC(=O)[C@H](C)O)C(C)C)C(=O)N[C@@H](Cc1c[nH]cn1)C(=O)N1CCC[C@H]1C(=O)O[C@@H](C)C(=O)O | 4.2 mmHg | 10 mmHg | 5.8 mmHg | 16.7 mmHg | 11.7 mmHg
9.649 | 11.09 | CNCC(=O)N[C@@H](CCCN=C(N)N)C(=O)N[C@H](C(=O)N[C@@H](Cc1ccc(O)cc1)C(=O)N[C@H](C(=O)N[C@@H](Cc1c[nH]cn1)C(=O)N1CCC[C@H]1C(=O)O[C@@H](C)C(=O)O)C1CCCC1)C(C)C (H-[Sar]RVY[Gly(cPent)]HP[Lac]-OH) | 5 mmHg | 11.7 mmHg | 10 mmHg | 11.7 mmHg | 9.2 mmHg
